Reference: ChEMBL document CHEMBL5226322, “Harnessing the Role of HDAC6 in Idiopathic Pulmonary Fibrosis: Design, Synthesis, Structural Analysis, and Biological Evaluation of Potent Inhibitors” (J Med Chem, 2021)
≈ marks a conversion by molar mass, not a printed value. Calls of active or inactive are those of the source. The calls are words filed in the database; no cut-off is given here.

What was measured:
[1] = biological target: T1, Histone deacetylase 8 (Homo sapiens, UniProt Q9BY41); experiment: Inhibition of human recombinant HDAC8 using FLUOR DE LYS fluorometric substrate pre-incubated for 15 mins and followed by substrate addition and measured after 60 mins by microplate reader assay
T1 sequence (Q9BY41 whole entry): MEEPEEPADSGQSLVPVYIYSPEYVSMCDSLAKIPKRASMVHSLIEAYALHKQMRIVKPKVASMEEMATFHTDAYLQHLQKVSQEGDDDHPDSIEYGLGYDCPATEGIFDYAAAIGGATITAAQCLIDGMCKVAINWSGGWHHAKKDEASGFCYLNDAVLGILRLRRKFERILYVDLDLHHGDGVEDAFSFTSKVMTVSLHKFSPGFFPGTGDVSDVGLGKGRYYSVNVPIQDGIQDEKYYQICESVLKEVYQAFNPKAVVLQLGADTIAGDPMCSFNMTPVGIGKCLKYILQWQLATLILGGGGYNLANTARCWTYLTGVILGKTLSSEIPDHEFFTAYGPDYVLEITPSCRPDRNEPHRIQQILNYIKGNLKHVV
Method in brief: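 Recombinant human HDAC8 at 0.45 U/reaction with 0.5% DMSO; DMSO-only enzyme served as control. Enzyme preincubated 15 min with compound, then Fluor de Lys substrate added (50 μM final) for 1 h at 30 °C. Quenched with 2 μM TSA in Developer II for a further 1 h at 30 °C. Fluorescence read at ex 370/em 450 nm. IC50 from nonlinear dose-response fit.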

[2] = Solubility of the compound at pH 3 PBS buffer incubated for 24 hrs by HPLC-UV analysis; type: physicochemical; details: pH 3, 24 h
Method in brief: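 Compound from 10 mM DMSO stock diluted to 250 μM (2.5% DMSO), either in 50 mM acetic acid (pH 3.0) or in 50 mM aqueous PBS (pH 7.4). Shaken 24 h at 25 °C, PTFE-filtered and diluted 1:2. Quantified by RP-18 HPLC-UV at 254 nm against a 250 μM standard in MeCN/water. Run in triplicate and averaged.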

[3] = biological target: T2, Protein deacetylase HDAC6 (Homo sapiens) (UniProt Q9UBN7); experiment: Inhibition of HDAC6 in human NB-4 cells assessed as increase in acetylation of alpha-tubulin at 5 uM incubated for 30 hrs by western blot analysis; type: cell-based
T2 sequence (whole entry): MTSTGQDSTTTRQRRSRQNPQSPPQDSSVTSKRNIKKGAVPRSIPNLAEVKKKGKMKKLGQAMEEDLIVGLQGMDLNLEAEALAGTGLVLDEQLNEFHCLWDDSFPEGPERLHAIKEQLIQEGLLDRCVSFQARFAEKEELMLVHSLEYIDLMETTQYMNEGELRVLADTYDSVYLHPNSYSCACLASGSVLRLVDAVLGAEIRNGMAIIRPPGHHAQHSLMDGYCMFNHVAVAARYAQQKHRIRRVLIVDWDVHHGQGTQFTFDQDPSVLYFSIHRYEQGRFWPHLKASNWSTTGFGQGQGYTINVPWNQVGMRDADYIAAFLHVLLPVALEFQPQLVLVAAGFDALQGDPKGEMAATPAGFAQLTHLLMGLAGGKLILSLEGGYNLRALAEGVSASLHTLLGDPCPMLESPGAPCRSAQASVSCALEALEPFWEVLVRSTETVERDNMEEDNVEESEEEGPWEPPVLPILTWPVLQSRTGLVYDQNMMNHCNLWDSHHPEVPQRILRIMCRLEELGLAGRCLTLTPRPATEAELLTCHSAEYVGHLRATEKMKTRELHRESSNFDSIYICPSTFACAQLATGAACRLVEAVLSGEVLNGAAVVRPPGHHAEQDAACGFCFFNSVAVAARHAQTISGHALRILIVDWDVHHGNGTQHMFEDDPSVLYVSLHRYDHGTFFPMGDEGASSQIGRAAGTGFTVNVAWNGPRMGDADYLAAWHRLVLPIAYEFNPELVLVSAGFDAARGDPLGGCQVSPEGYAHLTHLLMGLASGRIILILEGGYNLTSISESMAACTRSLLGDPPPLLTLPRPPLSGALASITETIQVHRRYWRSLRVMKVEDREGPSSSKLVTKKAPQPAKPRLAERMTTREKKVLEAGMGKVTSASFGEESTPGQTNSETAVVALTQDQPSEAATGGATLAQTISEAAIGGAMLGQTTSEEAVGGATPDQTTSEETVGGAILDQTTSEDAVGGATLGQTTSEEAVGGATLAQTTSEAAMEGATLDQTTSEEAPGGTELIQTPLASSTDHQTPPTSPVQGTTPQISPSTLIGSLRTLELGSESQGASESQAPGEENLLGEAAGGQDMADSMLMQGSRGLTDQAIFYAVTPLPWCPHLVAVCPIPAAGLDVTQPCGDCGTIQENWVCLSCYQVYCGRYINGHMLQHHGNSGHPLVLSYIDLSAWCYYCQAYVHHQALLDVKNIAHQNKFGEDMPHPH
Method in brief: (§1)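 Whole lysates (35 μg) and acid-extracted histones (2 μg) run on SDS-PAGE and blotted for acetylated tubulin or acetyl-histone H3; GAPDH or H4 as loading controls.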

[4] = biological target: T2, Protein deacetylase HDAC6 (Homo sapiens); experiment: Inhibition of HDAC6 in human U87 cells assessed as increase in acetylation of alpha-tubulin at 5 uM incubated for 30 hrs by western blot analysis; type: cell-based; method in brief: as §1
[5] = biological target: T3, Histone deacetylase 1 (Homo sapiens, UniProt Q13547); experiment: Inhibition of HDAC1 in human NB-4 cells assessed as increase in acetylation of histone H3 at 5 uM incubated for 30 hrs by western blot analysis; type: cell-based; method in brief: as §1
[6] = biological target: T3, Histone deacetylase 1; experiment: Inhibition of HDAC1 in human U87 cells assessed as increase in acetylation of histone H3 at 5 uM incubated for 30 hrs by western blot analysis; type: cell-based; method in brief: as §1
[7] = Inhibition of spheroid count in IPF patient derived human Airway basal cell incubated for 14 days by Bright-field microscopy analysis; type: functional, cell-based
Method in brief: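 Airway basal cells from bronchial brushings of IPF patients, 10⁴ cells in Matrigel on transwell inserts with 1:1 BEGM/DMEM. Treated 14 days (1–50 nM per methods; 0.1–50 nM per legend), medium changed every 7 days.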

[8] = system: Airway basal cell; experiment: Inhibition of cell proliferation in IPF patient derived human Airway basal cell at 20 to 50 nM incubated for 14 days by MTT assay; type: functional, cell-based; details: dose 20-50 nM, time 14.0 day
Method in brief: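 IPF patient airway basal cell 3D organoid cultures (10⁴ cells in Matrigel, 1:1 BEGM/DMEM) treated 14 days at 1–50 nM, medium changed weekly. Proliferation read by colorimetric MTT on day 14. Mean ± SEM of triplicates, n=3; repeated-measures ANOVA/Friedman test. Reported IC50 is the mean of the count-based and MTT-based IC50s.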

[9] = Metabolic stability in human liver microsome assessed as compound remaining at 5 uM in presence of NADPH by HPLC analysis; type: ADME; details: liver microsomes, read-out: Stability
Method in brief: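 Compound at 5 μM, added in MeCN, incubated at 37 °C in 100 mM phosphate buffer pH 7.4 with 0.5 mg/mL human liver microsomal protein. Reaction started with an NADPH-generating system (2 mM NADPH, glucose-6-phosphate, G6P dehydrogenase, MgCl2). Stopped with MeCN at time points over 0–60 min. Remaining compound measured by RP-18 HPLC-UV at 254 nm, in triplicate. First-order depletion constant k; CLint = k × incubation volume / microsomal protein.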

T3 sequence (Q13547 whole entry): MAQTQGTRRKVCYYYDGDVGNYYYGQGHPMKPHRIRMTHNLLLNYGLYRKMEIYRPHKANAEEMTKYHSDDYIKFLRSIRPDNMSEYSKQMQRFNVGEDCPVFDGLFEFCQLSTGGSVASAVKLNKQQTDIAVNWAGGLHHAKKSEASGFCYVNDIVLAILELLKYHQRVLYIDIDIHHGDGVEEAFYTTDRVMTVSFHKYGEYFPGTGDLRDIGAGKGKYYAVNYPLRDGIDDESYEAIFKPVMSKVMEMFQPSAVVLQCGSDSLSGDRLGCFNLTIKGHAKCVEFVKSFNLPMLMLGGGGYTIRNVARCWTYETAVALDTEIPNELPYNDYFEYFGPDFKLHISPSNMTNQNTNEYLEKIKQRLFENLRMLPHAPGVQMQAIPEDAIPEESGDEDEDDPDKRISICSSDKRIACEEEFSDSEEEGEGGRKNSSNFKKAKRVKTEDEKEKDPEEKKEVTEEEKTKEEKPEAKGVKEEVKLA

CN1CCC2(CC1)c1ccccc1N(Cc1ccc(C(=O)NO)cc1)C2c1ccccc1F (racemic)
IC50 [1]: 3490 nM
solubility [2]: 456 µM (≈ 203 µg/mL)
inhibition [3]: Active
inhibition [4]: Active
inhibition [5]: Active
inhibition [6]: Active
IC50 [7]: 6.38 nM
inhibition [8]: Active
remaining at 5 µM [9]: 100%

CC1(C)c2ccccc2N(Cc2ccc(C(=O)NO)cc2)C1c1cccnc1 (racemic)
IC50 [1]: 2170 nM
solubility [2]: 459 µM (≈ 171 µg/mL)
inhibition [3]: Active
inhibition [4]: Active
inhibition [5]: inactive
inhibition [6]: inactive
IC50 [7]: 7.31 nM
inhibition [8]: Active
remaining at 5 µM [9]: 100%
